Data on three compounds can be found in ChEMBL document CHEMBL1157042, “Triazole incorporated thiazoles as a new class of anticonvulsants: design, synthesis and in vivo screening” (Eur J Med Chem, 2010).

The subject of data set [1] is Mus musculus. Description: Anticonvulsant activity in Swiss albino mouse assessed as inhibition of PTZ-induced motor impairment at 300 mg/kg, ip after 4 hrs. The class given is functional, organism-based. Also on record: dose 300 mg/kg. In short, it runs like this: (§1)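 Albino mice of either sex (25–30 g), 6 per group. Test compound was given i.p. in polyethylene glycol at 30, 100 or 300 mg/kg, and subcutaneous pentylenetetrazole challenge followed 0.5 h or 4.0 h later. Activity was scored as protection in half or more of the mice.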

The species named for data set [2] is Mus musculus. Description: Ratio of HD50 for hypnotic activity in Swiss albino mouse to ED50 for inhibition of maximal electroshock-induced seizures Swiss albino mouse. The class given is functional. The method in brief:
(§2)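 Ratio of HD50 to i.p. ED50 (scPTZ or MES). HD50, in mg/kg, came from loss of righting reflex in i.p.-dosed albino mice, with a dose range analysed as for phase II ED50.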
A general note: In the maximal electroshock model the usual endpoint is tonic extension of the hind limbs.

The subject of data set [3] is Mus musculus. Briefly: Anticonvulsant activity in ip dosed Swiss albino mouse assessed as inhibition of PTZ-induced motor impairment. The class given is functional.
Data set [4] concerns Mus musculus. Briefly: Neurotoxicity in Swiss albino mouse at 300 mg/kg, ip after 4 hrs. Format: toxicity, organism-based. Also on record: dose 300 mg/kg, route intraperitoneal. The following applies: in vivo.
For data set [5], the system named is Mus musculus. Description: Sedative-hypnotic activity in ip dosed Swiss albino mouse after 24 hrs. Format: organism-based. The following applies: in vivo.
Data set [6] concerns Mus musculus. Briefly: Anticonvulsant activity in po dosed Swiss albino mouse assessed as inhibition of maximum electric shock-induced motor impairment after 2 hrs. The class given is functional. The method in brief: (§3)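 Phase IV: same procedure as i.p. phase II (MES protection, or rotorod failure for at least 1 min per trial), but drugs were given orally. Groups of 10 albino mice got a dose range yielding at least three points within 10–90% effect. ED50 or TD50 was read at the indicated time via Litchfield–Wilcoxon.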

Data set [7] deals with Mus musculus. Description: Anticonvulsant activity in ip dosed Swiss albino mouse assessed as inhibition of maximum electric shock-induced motor impairment after 0.5 hrs. The class given is functional. The following applies: read-out: MED.
Data set [8] concerns Mus musculus. Description: Anticonvulsant activity in ip dosed Swiss albino mouse assessed as inhibition of maximum electric shock-induced motor impairment. The class given is functional.
For data set [9], the species on record is Mus musculus. Description: Protective index, ratio of TD50 for neurotoxicity in Swiss albino mouse to ED50 for inhibition of PTZ-induced motor impairment Swiss albino mouse. The class given is functional.
The species named for data set [10] is Mus musculus. Briefly: Protective index, ratio of TD50 for neurotoxicity in Swiss albino mouse to ED50 for inhibition of maximal electroshock-induced seizures Swiss albino mouse. The class given is functional.
Data set [11] can be described thus: Toxicity in ip dosed Swiss albino mouse after 24 hrs. Format: organism-based. The following applies: in vivo. In short, it runs like this: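 Albino mice of either sex (25–30 g), in groups of 10, received a range of i.p. doses in polyethylene glycol until at least three points fell within 10–90% effect. Mortality was scored 24 h after injection.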
In data set [12] the test system is Mus musculus. Briefly: Neurotoxicity in Swiss albino mouse at 300 mg/kg, ip after 0.5 hrs. Format: toxicity, organism-based. Also on record: dose 300 mg/kg, route intraperitoneal. The following applies: in vivo.
Data set [13] deals with Mus musculus. Description: Protective index, ratio of TD50 for neurotoxicity in po dosed Swiss albino mouse to ED50 for inhibition of maximal electroshock-induced seizures po dosed Swiss albino mouse. Format: functional.
Data set [14] concerns Mus musculus. Briefly: Anticonvulsant activity in ip dosed Swiss albino mouse assessed as inhibition of PTZ-induced motor impairment after 0.5 hrs. The class given is functional. The following applies: read-out: MED. In short, it runs like this: (§4)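 Albino mice of either sex (25–30 g), 6 per group, dosed i.p. in polyethylene glycol at 30, 100 or 300 mg/kg. Subcutaneous pentylenetetrazole was given at 0.5 h or 4.0 h, and mice were watched for 30 min. Protection meant no threshold seizure (single clonic spasm episode of at least 5 s). The value is the minimum dose protecting half or more.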

The subject of data set [15] is Mus musculus. Briefly: Anticonvulsant activity in ip dosed Swiss albino mouse assessed as inhibition of maximum electric shock-induced motor impairment after 4 hrs. The class given is functional. The following applies: read-out: MED.
Data set [16] is described as follows: Neurotoxicity in po dosed Swiss albino mouse after 2 hrs. Format: toxicity, organism-based. The following applies: in vivo. In short, it runs like this:
as §3

The species named for data set [17] is Mus musculus. Briefly: Ratio of HD50 for hypnotic activity in Swiss albino mouse to ED50 for inhibition of PTZ-induced motor impairment Swiss albino mouse. The class given is functional. The method in brief:
as §2

A short description of data set [18]: Neurotoxicity in ip dosed Swiss albino mouse. Format: toxicity, organism-based. The following applies: in vivo.
Data set [19] is described as follows: Neurotoxicity in ip dosed Swiss albino mouse after 0.5 hrs. The class given is toxicity, organism-based. The following applies: in vivo. The method in brief: (§5)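 Albino mice of either sex (25–30 g), 6 per group, received i.p. doses of 30, 100 and 300 mg/kg in polyethylene glycol. Trained mice were tested on the rotorod at 0.5 h and 4.0 h. Neurotoxicity was failure to keep balance on the rod for at least 1 min in each trial. The value recorded is the minimum dose affecting half or more of the mice.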

In data set [20] the test system is Mus musculus. Briefly: Anticonvulsant activity in Swiss albino mouse assessed as inhibition of PTZ-induced motor impairment at 300 mg/kg, ip after 0.5 hrs. Format: functional, organism-based. More on the design: dose 300 mg/kg. The method in brief: as §1
The nature of data set [21]: Neurotoxicity in ip dosed Swiss albino mouse after 4 hrs. The class given is toxicity, organism-based. The following applies: in vivo. The method in brief:
as §5

Data set [22] deals with Mus musculus. Description: Anticonvulsant activity in ip dosed Swiss albino mouse assessed as inhibition of PTZ-induced motor impairment after 4 hrs. The class given is functional. The following applies: read-out: MED. In short, it runs like this:
as §4

Structures are written as SMILES. Activity calls are given as the source filed them.

By ED50 is commonly meant the midpoint of the dose-response relation. One may read the LD50 as the dose expected to kill half of the subjects tested. A low value points to greater toxicity. Broadly, the TD50 is the 50% point of the dose-response relation for the toxic effect studied. As to `COc1ccc(-n2c(Nc3nc(-c4ccc(Cl)cc4)cs3)n[nH]c2=S)cc1`, the inhibition result with Mus musculus [1] was “inactive”. Also, the Ratio in the data set filed under Mus musculus [2] was determined as 36.27; in the data set listed under Mus musculus [17], 4.85. The ED50 in the data set on Mus musculus [3] is 179 mg/kg; with Mus musculus [6], 54.8 mg/kg; in the data set with Mus musculus [8], 23.9 mg/kg. The Activity result with Mus musculus [4] and in the data set on Mus musculus [12] was “Non-toxic” in each case. The compound further yielded an HD50 with Mus musculus [5] of 867 mg/kg. Moreover, the minimal effective dose in the data set with Mus musculus [7] was 30 mg/kg; in the data set on Mus musculus [14] it was 300 mg/kg; in the data set on Mus musculus [15], 100 mg/kg. Moreover, the “Ratio TD50/ED50” value in the data set listed under Mus musculus [9] is listed as 2.4; in the data set filed under Mus musculus [10], 18.3; with Mus musculus [13], 13.4. The LD50 at 24 h in data set [11] was determined as 946 mg/kg. In [16], the TD50 at 2 h was determined as 735 mg/kg. Further, in data set [18], the TD50 stood at 439 mg/kg.

Take `O=C1NC(=O)C(c2ccccc2)(c2ccccc2)N1` [PHENYTOIN]: the inhibition result in the data set with Mus musculus [1] and in the data set on Mus musculus [20] was “inactive” in each case. In data set [19], this compound displayed an MTD at 0.5 h of 100 mg/kg. The ED50 in the data set with Mus musculus [3] was greater than 300 mg/kg; with Mus musculus [6], 9.16 mg/kg. In the data set with Mus musculus [5], this compound came in with an HD50 of 182 mg/kg. Also, the minimal effective dose in the data set on Mus musculus [7] and in the data set on Mus musculus [15] was 30 mg/kg throughout. Besides, in [11], the LD50 at 24 h was 224 mg/kg. Besides, the MTD at 4 h in data set [21] was determined as 100 mg/kg.

`Cc1ccccc1-n1c(Nc2nc(-c3ccc(Br)cc3)cs2)n[nH]c1=S`: the minimal effective dose stood at 300 mg/kg with Mus musculus [22], 30 mg/kg in the data set on Mus musculus [7], 100 mg/kg in the data set on Mus musculus [14] and 30 mg/kg with Mus musculus [15]. For the same compound, the results for the Ratio in the data set listed under Mus musculus [2] and in the data set listed under Mus musculus [17] were 47.16 and 7.74, respectively. Also, the values for the ED50 in the data set with Mus musculus [3], in the data set with Mus musculus [6] and in the data set with Mus musculus [8] were 81.6 mg/kg, 49.9 mg/kg and 13.4 mg/kg, respectively. For the same compound, the Activity entry in the data set with Mus musculus [4] and in the data set on Mus musculus [12] was “Non-toxic” each time. This compound returned an HD50 in the data set with Mus musculus [5] of 632 mg/kg. For the same compound, the results for the “Ratio TD50/ED50” value in the data set listed under Mus musculus [9], in the data set listed under Mus musculus [10] and in the data set on Mus musculus [13] were 8.3, 51 and 17.7, respectively. In data set [11], the LD50 at 24 h turned out to be 834 mg/kg. The TD50 at 2 h in data set [16] stood at 884 mg/kg. This compound also yielded a TD50 in data set [18] of 684 mg/kg.
